Published values pooled from the literature.
Each line is one published result; the experiments were not run side by side.
Target: Mitogen-activated protein kinase kinase kinase 3 (MAP3K3, Homo sapiens, UniProt Q99759)
Residues used in one study (Q99759 1-626): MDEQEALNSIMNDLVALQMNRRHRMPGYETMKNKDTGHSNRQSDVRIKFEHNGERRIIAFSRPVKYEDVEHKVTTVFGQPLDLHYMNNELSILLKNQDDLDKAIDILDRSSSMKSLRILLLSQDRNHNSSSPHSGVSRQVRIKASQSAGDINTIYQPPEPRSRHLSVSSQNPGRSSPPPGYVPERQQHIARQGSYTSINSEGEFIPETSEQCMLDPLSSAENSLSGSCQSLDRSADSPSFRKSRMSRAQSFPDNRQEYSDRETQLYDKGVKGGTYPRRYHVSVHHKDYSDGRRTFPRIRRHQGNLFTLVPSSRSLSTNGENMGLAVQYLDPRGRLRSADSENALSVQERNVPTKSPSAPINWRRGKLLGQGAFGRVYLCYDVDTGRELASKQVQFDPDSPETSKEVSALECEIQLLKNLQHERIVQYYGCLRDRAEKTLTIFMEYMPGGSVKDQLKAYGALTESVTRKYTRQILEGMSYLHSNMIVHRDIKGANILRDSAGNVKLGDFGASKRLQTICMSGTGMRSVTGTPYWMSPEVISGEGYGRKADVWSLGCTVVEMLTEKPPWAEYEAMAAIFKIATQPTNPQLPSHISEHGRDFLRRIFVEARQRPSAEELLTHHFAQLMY

CN1CCN(c2cnc3c(C4CCN(C(=O)c5ccc(OC(F)(F)F)cc5N)CC4)ncnc3c2)CC1  remaining binding (cell-free assay, competition with immobilised ligand; 1 µM): 94%
O=C(NCC1CCOCC1)c1n[nH]cc1NC(=O)c1c(F)cccc1F  remaining binding (binding, competition with immobilised ligand; 1 µM): 96%
C[C@@H]1CN(c2cc(-c3nn(C)c4ccc(OC5(C)CC5)cc34)ncn2)C[C@H](C)O1  remaining binding (cell-free assay, competition with immobilised ligand; 1 µM): 90%
O=C(c1ccc(Nc2ncc(Cl)c(-c3ccc(Cl)s3)n2)cc1)N1CCC(N2CCCC2)CC1  remaining binding (binding, competition with immobilised ligand; 1 µM): 6.3%
COc1cnc(Nc2cccc(S(N)(=O)=O)c2)nc1N1CCN(c2ccccc2)C(=O)C1  remaining binding (binding, competition with immobilised ligand; 1 µM): 84%
c1cncc(-c2cccc(Nc3nccc(NC4CCCCC4)n3)c2)c1  remaining binding (binding, competition with immobilised ligand; 10 µM): 41%
C[C@@H]1CCN(c2nccc(-c3cnn4ncccc34)n2)C1  remaining binding (binding; 1 µM): 80%
O=C(c1ccc(Nc2nccc(-c3cc4ccccc4s3)n2)cc1)N1CCC(N2CCCC2)CC1  remaining binding (binding, competition with immobilised ligand; 1 µM): 61%
N[C@@H]1CCN(c2nccc(-c3cnn4ncccc34)n2)C1  remaining binding (binding; 1 µM): 100%
FC(F)(F)Oc1cccc(-c2cnc3ccc(-c4ccncc4)nn23)c1  remaining binding (cell-free assay, competition with immobilised ligand; 5 µM): 51%
O=C(NCCCN1CCOCC1)c1ccc(Nc2ncc(Cl)c(-c3ccc(Cl)s3)n2)cc1  remaining binding (binding, competition with immobilised ligand; 1 µM): 3.6%
CN(CCCC(F)(F)F)c1nccc(-c2cnn3ncccc23)n1  remaining binding (binding; 1 µM): 99%
Nc1c(C(=O)NCc2ccc(C(=O)NCCCC3CCCCC3)cc2)cnn1-c1ccccc1  remaining binding (cell-free assay, competition with immobilised ligand; 0.1 µM): 100%
CC1CCCN1c1nccc(-c2cnn3ncccc23)n1 (stereo not shown)  remaining binding (binding; 1 µM): 97%
Cc1c(NC(=O)c2cc(C(N)=O)nc3cc(F)ccc23)c(C(F)(F)F)nn1Cc1ccc(C(C)(C)C)cc1  remaining binding (cell-free assay, competition with immobilised ligand; 1 µM): 100%
F[C@@H]1CCN(c2nccc(-c3cnn4ncccc34)n2)C1  remaining binding (binding; 1 µM): 100%
O=C(Nc1cccnn1)N1CC(C/C=C/c2cncc(Oc3ccc(C(F)(F)F)cn3)n2)C1  remaining binding (cell-free assay, competition with immobilised ligand; 1 µM): 79%
C[C@@H](c1ccc(-n2cnc3c(N)ncnc32)cc1)N1CCc2nn(C)c(Cc3ccccc3)c2C1=O  remaining binding (binding, competition with immobilised ligand; 0.1 µM): 79%
C[C@@H](c1cccc(C#N)c1)n1cc(Cl)cc(C(N)=O)c1=N  remaining binding (cell-free assay, competition with immobilised ligand; 1 µM): 95%
CN(C)c1nccc(-c2cnn3ncccc23)n1  remaining binding (binding; 1 µM): 100%
Cc1cc(NC(=O)c2cccc(S(F)(F)(F)(F)F)c2)cc(-n2ccn3nc(-c4cccnc4)cc23)c1  remaining binding (cell-free assay, competition with immobilised ligand; 1 µM): 87.9%
CNC(=O)[C@@H]1CC[C@@H](n2c(-c3ccc4cnccc4c3)nc3ccc(C(=O)NCc4cccc(C(N)=O)c4)cc32)C1  remaining binding (binding, competition with immobilised ligand; 1 µM): 100%
